# Measured values: ChEMBL document CHEMBL1121553, “Substituted 6,7-dihydroimidazo[1,2-a]purin-9(4H)-ones” (J Med Chem, 1980)
# The source made the active and inactive calls. The rule behind the calls is not given here.
# Tests used:
# Rattus norvegicus [1] = test: In vivo bronchodilator activity in methacholine (intravenous) induced bronchospasm in male Harlan-Sprague-Dawley rats when administered intraduodenally; statistically significant inhibition of < 50% at thr stated dose; assay type: functional
# Cavia porcellus [2] = organism: Cavia porcellus; test: In vitro bronchodilator activity in isolated guinea pig tracheal spiral preparation; assay type: functional; conditions: Trachea
# Outline: (§1)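 Guinea pig tracheal spiral held under 1.0 g tension, equilibrated 90–120 min to maximal spontaneous tonus. One drug concentration per spiral, ≥3 trials per concentration. Relaxation was expressed as % of that produced by papaverine (10 µg/mL) in the same tissue. Concentrations are bath values in µg/mL; the 50%-relaxation concentration was obtained by regression.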
# Rattus norvegicus [3] = test: In vivo bronchodilator activity in methacholine (intravenous) induced bronchospasm in male Harlan-Sprague-Dawley rats when administered intraduodenally; assay type: functional
# Rattus norvegicus [4] = test: Antiallergic activity was evaluated by inhibition of allergen-induced bronchospasm in male Harlan-Wistar rats when administered intraduodenally 15 min prior to antigen challenge; assay type: functional; conditions: intraduodenal
# Rattus norvegicus [5] = test: Antiallergic activity was evaluated by passive cutaneous anaphylaxis test in egg albumin sensitized male Harlan-Sprague-Dawley rats when administered perorally; assay type: functional; conditions: po
# Outline: (§2)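 Donor rats got egg albumin im (1 mg/rat) plus killed B. pertussis vaccine ip (2 × 10¹⁰ organisms/rat) and were bled 10–12 days later for IgE-rich antiserum. Recipient rats (100–150 g) were sensitized intradermally with 0.1 mL of 1:2.5 and 1:10 antiserum dilutions.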
# Cavia porcellus [6] = organism: Cavia porcellus; test: Evaluation of in vitro bronchodilator activity in isolated guinea pig tracheal spiral preparation; assay type: functional; conditions: Trachea; outline: as §1
# Rattus norvegicus [7] = test: Antiallergic activity by passive cutaneous anaphylaxis test in ovalbumin sensitized male Harlan-Sprague-Dawley rats administered orally; assay type: functional; conditions: po; outline: as §2
# Rattus norvegicus [8] = test: Antiallergic activity by passive cutaneous anaphylaxis test in ovalbumin sensitized male Harlan-Sprague-Dawley rats at 25 mg/kg oral dose (inactive); assay type: functional, organism-based; set-up: dose 25 mg/kg; outline: as §2
# Rattus norvegicus [9] = test: Antiallergic activity by passive cutaneous anaphylaxis test in ovalbumin sensitized male Harlan-Sprague-Dawley rats by oral dose; assay type: functional; outline: as §2
# Rattus norvegicus [10] = test: Antiallergic activity by passive cutaneous anaphylaxis test in ovalbumin sensitized male Harlan-Sprague-Dawley rats administered perorally; assay type: functional; conditions: po; outline: as §2
# Rattus norvegicus [11] = organism: Rattus norvegicus; test: Antiallergic activity in in vitro antigen-induced histamine release from isolated mast cells; assay type: functional, cell-based
# Outline: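 Peritoneal lavage cells from male Harlan-Sprague-Dawley rats (200–300 g), collected in HBSS with 0.1% human albumin and 5 mM phosphate. Cells were sensitized 2 h at 37 °C in rat antiserum with heparin, then challenged with EA; drug was added together with antigen at several concentrations, 4 trials each. After 10 min, histamine was measured fluorimetrically and % inhibition calculated vs drug-free release.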
# Rattus norvegicus [12] = test: Antiallergic activity by passive cutaneous anaphylaxis test in rats by intravenous administration; assay type: functional; outline: as §2
# Rattus norvegicus [13] = test: Percent inhibition of PCA reaction in anesthetized rats after 11.7 mg/kg intraduodenal administration for 15 min; assay type: functional; conditions: 0.25 h
# Outline: (§3)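 Passive cutaneous anaphylaxis in anesthetized rats. Passive sensitization used intradermal IgE antiserum (1:2.5 and 1:10), with a 48-h latent period. Intraduodenal or oral dose is expressed as free-acid equivalent of the salt given. Rats were challenged at 15 min, 3, 6 or 24 h with iv egg albumin 25 mg/kg plus Evans blue 25 mg/kg. Inhibition was calculated from mean spot diameters versus vehicle controls, 10 animals per dose.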
# Rattus norvegicus [14] = test: Percent inhibition of PCA reaction in anesthetized rats at 47.6 mg/kg oral administration for 3 hr; assay type: functional; outline: as §3
# Rattus norvegicus [15] = test: Percent inhibition of PCA reaction in anesthetized rats at 47.6 mg/kg oral administration for 24 hr r; assay type: functional; outline: as §3
# Rattus norvegicus [16] = test: Percent inhibition of PCA reaction in anesthetized rats at 47.6 mg/kg oral administration for 6 hr; assay type: functional; outline: as §3
# Rattus norvegicus [17] = test: Percent inhibition of PCA reaction in anesthetized rats at 47.6 mg/kg oral administration for 15 min; assay type: functional; conditions: 0.25 h; outline: as §3
# Rattus norvegicus [18] = test: Antiallergic activity by passive cutaneous anaphylaxis test in rats by intraduodenal administration; assay type: functional
# Outline: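 Recipient male Harlan-Sprague-Dawley or Wistar rats (100–150 g) received 0.1 mL intradermal antiserum at 1:2.5 and 1:10. Donor antiserum came from rats given egg albumin 1 mg im plus killed B. pertussis 2 × 10¹⁰ ip, bled 10–12 days later. After 48 h, drug went intraduodenally under anesthesia, then iv egg albumin 25 mg/kg with Evans blue 25 mg/kg. Read-out was spot-diameter inhibition versus controls, ≥5 rats/dose; ED50 was estimated.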
# [19] = Inhibition of rat lung cGMP-Phosphodiesterase
# Rattus norvegicus [20] = organism: Rattus norvegicus; test: Antiallergic activity by passive cutaneous anaphylaxis test in vitro in rats; assay type: functional
# Outline: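 Peritoneal mast cells were lavaged from male Harlan-Sprague-Dawley rats (200–300 g) with HBSS containing 0.1% albumin and 5 mM phosphate. Cells were sensitized with IgE antiserum plus heparin for 2 h at 37 °C, then challenged with egg albumin, drug added simultaneously. After 10 min, histamine was measured fluorimetrically; inhibition versus no-drug release, four trials per concentration.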
# Rattus norvegicus [21] = test: Percent inhibition of PCA reaction in anesthetized rats at 11.7 mg/kg intraduodenal administration for 3 hr
# Rattus norvegicus [22] = test: Percent inhibition of PCA reaction at 33 mg/kg oral dose after 24 hr r; assay type: functional
# Rattus norvegicus [23] = test: In vivo bronchodilator effect on (intravenous) methacholine-induced bronchospasm in male Harlan-Sprague-Dawley rats at 10 mg/kg intraduodenal dose (inactive); assay type: functional, organism-based; set-up: dose 10 mg/kg
smiles,measurement,setting,value
O=C1c2[nH]nnc2N(Cc2ccc(F)cc2)C2=NCCN12,ED50,Rattus norvegicus [1],> 10 mg/kg
same,IC50,Cavia porcellus [2],> 200 µg/mL
C[C@H]1N=C2N(Cc3ccc(Cl)cc3)c3[nH]cnc3C(=O)N2[C@H]1C,ED50,Rattus norvegicus [3],3 mg/kg
same,ED50,Rattus norvegicus [4],1.7 mg/kg
same,ED50,Rattus norvegicus [5],28.5 mg/kg
same,IC50,Cavia porcellus [2],0.7 µg/mL
S=C1c2[nH]cnc2N(Cc2ccc(Cl)cc2)C2=NCCN12,ED50,Rattus norvegicus [1],> 30 mg/kg
same,IC50,Cavia porcellus [2],5.1 µg/mL
O=C1c2[nH]cnc2N(Cc2ccccc2Cl)C2=NCCN12,IC50,Cavia porcellus [2],49 µg/mL
CC1CN2C(=O)c3c(ncn3C)N(Cc3ccc(Cl)cc3)C2=N1 (stereo not given),ED50,Rattus norvegicus [3],1.1 mg/kg
same,ED50,Rattus norvegicus [4],3.4 mg/kg
same,ED50,Rattus norvegicus [5],28.9 mg/kg
same,IC50,Cavia porcellus [2],2.3 µg/mL
O=C1c2[nH]c(Br)nc2N(Cc2ccc(Cl)cc2)C2=NCCN12,IC50,Cavia porcellus [6],54 µg/mL
CC1(C)CN2C(=O)c3[nH]cnc3N(Cc3ccc(Cl)cc3)C2=N1,ED50,Rattus norvegicus [4],3 mg/kg
same,ED50,Rattus norvegicus [7],35.3 mg/kg
same,IC50,Cavia porcellus [2],14.3 µg/mL
N=C1c2[nH]cnc2N(Cc2ccc(Cl)cc2)C2=NCCN12,ED50,Rattus norvegicus [1],> 30 mg/kg
same,IC50,Cavia porcellus [2],19.8 µg/mL
CCc1nc2c([nH]1)N(CC(C)C)C1=NCCN1C2=O,IC50,Cavia porcellus [2],16.7 µg/mL
Cc1nc2c(n1C)C(=O)N1CC(C)N=C1N2Cc1ccc(Cl)cc1 (stereo not given),ED50,Rattus norvegicus [3],7.5 mg/kg
same,ED50,Rattus norvegicus [4],14.2 mg/kg
same,ED50,Rattus norvegicus [5],38.7 mg/kg
same,IC50,Cavia porcellus [2],7.9 µg/mL
Cn1cnc2c1C(=O)N1CCN=C1N2Cc1ccc(Cl)cc1,ED50,Rattus norvegicus [8],inactive
same,ED50,Rattus norvegicus [3],8.8 mg/kg
same,IC50,Cavia porcellus [2],2.9 µg/mL
CC(C)CN1C2=NCCN2C(=O)c2[nH]cnc21,ED50,Rattus norvegicus [9],> 25 mg/kg
same,IC50,Cavia porcellus [2],6.3 µg/mL
CC1CN2C(=O)c3[nH]cnc3N(Cc3ccc(Cl)cc3)C2=N1 (stereo not given),ED50,Rattus norvegicus [3],2.1 mg/kg
same,ED50,Rattus norvegicus [4],1.5 mg/kg
same,ED50,Rattus norvegicus [5],10.6 mg/kg
same,IC50,Cavia porcellus [2],3.7 µg/mL
Cc1nc2c(n1C)C(=O)N1CCN=C1N2Cc1ccc(Cl)cc1,IC50,Cavia porcellus [2],8.4 µg/mL
O=C1c2[nH]cnc2N(Cc2ccc(F)cc2)C2=NCCN12,IC50,Cavia porcellus [2],17.5 µg/mL
O=C1c2nc[nH]c2N(Cc2ccccn2)C2=NCCN12,ED50,Rattus norvegicus [10],> 25 mg/kg
same,IC50,Cavia porcellus [2],128 µg/mL
CSc1nc2c([nH]1)N(Cc1ccc(Cl)cc1)C1=NCCN1C2=O,ED50,Rattus norvegicus [3],> 30 mg/kg
same,IC50,Cavia porcellus [6],13.7 µg/mL
O=C1c2[nH]cnc2N(Cc2cccc(Cl)c2)C2=NCCN12,IC50,Cavia porcellus [2],12.5 µg/mL
O=C([O-])c1cc(=O)c2c(OCC(O)COc3cccc4oc(C(=O)[O-])cc(=O)c34)cccc2o1.[Na+].[Na+] [CROMOLYN SODIUM],IC50,Rattus norvegicus [11],8 µM
same,ED50,Rattus norvegicus [12],0.29 mg/kg
CCCCCCCCN1C2=NCCN2C(=O)c2[nH]cnc21,IC50,Cavia porcellus [6],24.5 µg/mL
O=C1c2[nH]cnc2N(Cc2ccc(Cl)c(Cl)c2)C2=NCCN12,IC50,Cavia porcellus [2],12.5 µg/mL
CC(C)CN1C2=NCCN2C(=O)c2[nH]nnc21,ED50,Rattus norvegicus [1],> 30 mg/kg
same,ED50,Rattus norvegicus [10],> 30 mg/kg
same,IC50,Cavia porcellus [2],~200 µg/mL
Cn1c(=O)c2nc[nH]c2n(C)c1=O.O [THEOPHYLLINE],inhibition in vivo at 11.7 mg/kg,Rattus norvegicus [13],42.4%
same,inhibition in vivo at 47.6 mg/kg,Rattus norvegicus [14],52.5%
same,inhibition in vivo at 47.6 mg/kg,Rattus norvegicus [15],0%
same,inhibition in vivo at 47.6 mg/kg,Rattus norvegicus [16],13%
same,inhibition in vivo at 47.6 mg/kg,Rattus norvegicus [17],51.9%
same,ED50,Rattus norvegicus [18],11.7 mg/kg
same,Ki,[19],1150 µM
same,IC50,Rattus norvegicus [20],2500 µM
same,inhibition in vivo at 11.7 mg/kg,Rattus norvegicus [21],25.1%
same,ED50,Rattus norvegicus [12],> 7.9 mg/kg
same,IC50,Cavia porcellus [6],18.5 µg/mL
O=C1c2nc[nH]c2N(Cc2ccccc2)C2=NCCN12,ED50,Rattus norvegicus [8],inactive
same,IC50,Cavia porcellus [2],22.5 µg/mL
CCCCn1cnc2c1C(=O)N1CCN=C1N2Cc1ccc(Cl)cc1,ED50,Rattus norvegicus [1],> 10 mg/kg
same,IC50,Cavia porcellus [2],15.5 µg/mL
O=C1c2[nH]cnc2N(Cc2ccc(Cl)cc2)C2=NCCN12,inhibition in vivo at 33 mg/kg,Rattus norvegicus [22],11.5%
same,ED50,Rattus norvegicus [4],0.9 mg/kg
same,ED50,Rattus norvegicus [18],8.4 mg/kg
same,IC50,Cavia porcellus [2],14 µg/mL
same,IC50,Rattus norvegicus [20],490 µM
same,ED50,Rattus norvegicus [12],2.4 mg/kg
Cn1c(Br)nc2c1C(=O)N1CCN=C1N2Cc1ccc(Cl)cc1,ED50,Rattus norvegicus [23],inactive
same,IC50,Cavia porcellus [6],3.9 µg/mL
Cc1nc2c([nH]1)N(Cc1ccc(Cl)cc1)C1=NC(C)(C)CN1C2=O,ED50,Rattus norvegicus [3],7.3 mg/kg
same,ED50,Rattus norvegicus [4],1.08 mg/kg
same,ED50,Rattus norvegicus [5],44.4 mg/kg
same,IC50,Cavia porcellus [2],1.7 µg/mL
Cn1c(N)nc2c1C(=O)N1CCN=C1N2Cc1ccc(Cl)cc1,ED50,Rattus norvegicus [1],> 30 mg/kg
same,IC50,Cavia porcellus [2],4.8 µg/mL
CCc1nc2c([nH]1)N(Cc1ccc(Cl)cc1)C1=NCCN1C2=O,ED50,Rattus norvegicus [1],> 10 mg/kg
same,IC50,Cavia porcellus [2],13 µg/mL
O=C1c2nc[nH]c2N(CC2CCCCC2)C2=NCCN12,ED50,Rattus norvegicus [8],inactive
same,IC50,Cavia porcellus [6],10 µg/mL
C[C@@H]1N=C2N(Cc3ccc(Cl)cc3)c3[nH]cnc3C(=O)N2[C@H]1C,ED50,Rattus norvegicus [3],5 mg/kg
same,ED50,Rattus norvegicus [4],2.8 mg/kg
same,ED50,Rattus norvegicus [5],35.5 mg/kg
same,IC50,Cavia porcellus [2],1.1 µg/mL
CC(C)CN1C2=NCCN2C(=O)c2[nH]c(C(C)C)nc21,ED50,Rattus norvegicus [3],9.5 mg/kg
same,ED50,Rattus norvegicus [5],15.3 mg/kg
same,IC50,Cavia porcellus [2],11.5 µg/mL
Cc1nc2c([nH]1)C(=O)N1CCN=C1N2CC(C)C,ED50,Rattus norvegicus [4],5.4 mg/kg
same,IC50,Cavia porcellus [2],2.8 µg/mL
Oc1c2ncnc-2n(Cc2ccc(Cl)cc2)c2nccn12,ED50,Rattus norvegicus [3],8.1 mg/kg
same,IC50,Cavia porcellus [2],4.1 µg/mL
O=C1c2[nH]cnc2N(CCc2ccc(Cl)cc2)C2=NCCN12,ED50,Rattus norvegicus [8],inactive
same,IC50,Cavia porcellus [2],53 µg/mL
CC(C)CN1C2=NC(C)CN2C(=O)c2[nH]cnc21 (stereo not given),ED50,Rattus norvegicus [10],> 30 mg/kg
same,IC50,Cavia porcellus [2],14 µg/mL
Cc1nc2c([nH]1)N(Cc1ccc(Cl)cc1)C1=NCCN1C2=O,ED50,Rattus norvegicus [3],1.3 mg/kg
same,IC50,Cavia porcellus [2],5.3 µg/mL
Cc1nc2c([nH]1)C(=O)N1CC(C)N=C1N2Cc1ccc(Cl)cc1 (stereo not given),ED50,Rattus norvegicus [3],1 mg/kg
same,ED50,Rattus norvegicus [4],1.23 mg/kg
same,ED50,Rattus norvegicus [5],30.2 mg/kg
same,IC50,Cavia porcellus [2],4.4 µg/mL
Cc1nc2c(n1C)C(=O)N1CCN=C1N2CC(C)C,IC50,Cavia porcellus [2],36.6 µg/mL
O=C1N2CCN=C2c2[nH]cnc2N1Cc1ccc(Cl)cc1,ED50,Rattus norvegicus [1],> 50 mg/kg
CSC1=C2N=CN=C2N(Cc2ccc(Cl)cc2)C2=NCCN21,ED50,Rattus norvegicus [3],> 30 mg/kg
same,IC50,Cavia porcellus [6],8.1 µg/mL
